{"data": "Published values gathered from unrelated publications", "target": "NT-3 growth factor receptor (NTRK3, Homo sapiens, UniProt Q16288)", "observed": "enzyme activity", "mode": "inhibitor", "note": "Compare with care: the assays were run in different laboratories."}
{"SMILES": "O=C(Nc1ccc2[nH]ncc2c1)c1cccc(NC(=O)c2cc(C(F)(F)F)ccc2F)c1", "technique": "FRET", "tested at": "1 µM", "inhibition": "12.1%"}
{"SMILES": "COc1cc2ncnc(Nc3ccc(Oc4ccccc4)c(C)c3C)c2cc1OC", "tested at": "1 µM", "inhibition": "3%"}
{"SMILES": "CC/C(=N\\NC(=O)NCc1cccc(O)c1)c1ccc(O)c(C)c1O", "tested at": "0.1 µM", "inhibition": "0.4%"}
{"SMILES": "O=C(Nc1ccc(Br)cc1)Nc1cccc(C(=O)Nc2ccc3[nH]ncc3c2)c1", "technique": "FRET", "tested at": "1 µM", "inhibition": "13.7%"}
{"SMILES": "COc1cc2ncnc(Nc3ccc(Oc4ccccc4)cc3C)c2cc1OC", "tested at": "1 µM", "inhibition": "13%"}
{"SMILES": "O=C(Cc1ccc(C(F)(F)F)cc1)Nc1cccc(C(=O)Nc2ccc3[nH]ncc3c2)c1", "technique": "FRET", "tested at": "1 µM", "inhibition": "21.9%"}
{"SMILES": "CCOc1cc(-c2nncn2C)ccc1Nc1ncc2cc(C)nc(NCC(C)(C)C)c2n1", "technique": "FRET", "tested at": "1 µM", "inhibition": "< 15%"}
{"SMILES": "CN1CC(Oc2cnc(C#N)cc2-c2ccn3nc(NC(=O)C4CC4)cc3c2)C1", "tested at": "1 µM", "inhibition": "51%"}
{"SMILES": "CCCS(=O)(=O)Nc1ccc(F)c(C(=O)c2c[nH]c3ncc(-c4ccc(Cl)cc4)cc23)c1F", "tested at": "1 µM", "inhibition": "< 10%"}
{"SMILES": "CNC(=O)c1cc2c(Oc3ccc(NC(=O)C4(C(=O)Nc5ccc(F)cc5)CC4)cc3)ccnc2cc1OC", "technique": "radiometric", "tested at": "1 µM", "inhibition": "79%"}
